Measured values gathered from unrelated publications.
Organism: Staphylococcus aureus
Observed: microbial growth

Compound	assay	system	setting	MIC
C[C@H]1COc2c(N3CCN(C)CC3)c(F)cc3c(=O)c(C(=O)O)cn1c23		ATCC29213 MSSA	drug-resistant strain	0.12 µg/mL
CCCCCCC#Cc1cncc(-c2nnc(SCc3ccc([N+](=O)[O-])o3)n2CCCN)c1	broth dilution	ATCC29213		> 64 µg/mL
[H]/N=C(/N)N[C@H]1[C@H](O)[C@@H](O)[C@H](O[C@@H]2O[C@@H](C)[C@](O)(C=O)[C@H]2O[C@@H]2O[C@@H](CO)[C@H](O)[C@@H](O)[C@@H]2NC)[C@@H](N/C(N)=N\[H])[C@@H]1O	broth dilution	ATCC6538		15 µg/mL
CC(=O)c1ccc2cc(S(=O)(=O)Nc3ccc(Br)cc3)ccc2c1	broth dilution	ATCC25923		20000 µg/mL
CCCCCCC#Cc1cncc(-c2nnc(SCc3cc([N+](=O)[O-])cc([N+](=O)[O-])c3)n2C2CCNCC2)c1	broth dilution	MRSA		8 µg/mL
CCN1CCC(CCNCc2cc3cc(OC)c(OC)c(OC)c3nc2SCc2ccccc2)CC1	broth dilution			128 µg/mL
Cc1ccc2[nH]nc(-c3nnc(Nc4ccc(C)c(C)c4)s3)c2c1		ATCC29213		94.2 µg/mL
CCC[C@@H]1C[C@@H](C(=O)N[C@@H]([C@H]2O[C@H](SC)[C@H](O)[C@@H](O)[C@H]2O)[C@@H](C)O)N(C)C1	broth dilution	USA300		2 µg/mL
N=c1sc(C(=O)c2ccc(Nc3cnccn3)cc2)nn1-c1ccccc1	broth dilution	ATCC25923		50 µg/mL
CC[C@H]1OC(=O)[C@H](C)[C@@H](O[C@H]2C[C@@](C)(OC)[C@@H](O)[C@H](C)O2)[C@H](C)[C@@H](O[C@@H]2O[C@H](C)C[C@H](N(C)C)[C@H]2O)[C@](C)(O)C[C@@H](C)/C(=N\OCOCCOC)[C@H](C)[C@@H](O)[C@]1(C)O	agar dilution	ATCC29213		4 µg/mL
COc1cccc(OC)c1C(=O)N[C@@H]1C(=O)N2[C@@H]1SC(C)(C)[C@@H]2C(=O)O	broth dilution	ATCCBAA44 BAA44		> 64 µg/mL
[H]/N=C(\N/C(=N/[H])NCCCCCCNC(=N)NC(=N)Nc1ccc(Cl)cc1)Nc1ccc(Cl)cc1		MRSA USA300	drug-resistant strain	1 µM
Cc1ccc2[nH]nc(-c3nnc(Nc4ccc(Cl)cc4)s3)c2c1		ATCC29213		44.5 µg/mL
c1ccc(CSc2nc3ccccc3cc2CNCc2ccc(CN3CCCC3)cc2)cc1	broth dilution			64 µg/mL
CCCCCCCCCCCC[N+](C)(C)Cc1ccccc1		MSSA		4 µM
Cc1cc(O)cc(Nc2nnc(-c3n[nH]c4ccc(C)cc34)s2)c1		ATCC29213		87.6 µg/mL
CC1(C)S[C@@H]2[C@H](NC(=O)[C@H](N)c3ccc(O)cc3)C(=O)N2[C@H]1C(=O)O	broth dilution	ATCCBAA44 BAA44		64 µg/mL
CN[C@H](CC(C)C)C(=O)N[C@H]1C(=O)N[C@@H](CC(N)=O)C(=O)N[C@H]2C(=O)N[C@H]3C(=O)N[C@H](C(=O)N[C@H](C(=O)O)c4cc(O)cc(O)c4-c4cc3ccc4O)[C@H](O)c3ccc(c(Cl)c3)Oc3cc2cc(c3O[C@@H]2O[C@H](CO)[C@@H](O)[C@H](O)[C@H]2O[C@H]2C[C@](C)(N)[C@H](O)[C@H](C)O2)Oc2ccc(cc2Cl)[C@H]1O	broth dilution	ATCC29213		1 µg/mL
COc1ccc(C=NNC(=O)CSc2nc3c(C)cccc3c(=O)n2-c2ccccc2)cc1OS(C)(=O)=O	broth dilution			12.5 µg/mL
CN[C@H](CC(C)C)C(=O)N[C@H]1C(=O)N[C@@H](CC(N)=O)C(=O)N[C@H]2C(=O)N[C@H]3C(=O)N[C@H](C(=O)N[C@H](C(=O)O)c4cc(O)cc(O)c4-c4cc3ccc4O)[C@H](O)c3ccc(c(Cl)c3)Oc3cc2cc(c3O[C@@H]2O[C@H](CO)[C@@H](O)[C@H](O)[C@H]2O[C@H]2C[C@](C)(N)[C@H](O)[C@H](C)O2)Oc2ccc(cc2Cl)[C@H]1O	agar dilution	ATCC25923		0.5 µg/mL

Compound	assay	system	setting	MIC
COc1cc2cc(CNCCN3CCN(C)CC3)c(SCc3ccccc3)nc2c(OC)c1OC	broth dilution			128 µg/mL
CC(=O)NC[C@H]1CN(c2ccc(N3CCOCC3)c(F)c2)C(=O)O1	agar dilution	ATCC43300		2 µg/mL
CN[C@H](CC(C)C)C(=O)N[C@H]1C(=O)N[C@@H](CC(N)=O)C(=O)N[C@H]2C(=O)N[C@H]3C(=O)N[C@H](C(=O)N[C@H](C(=O)O)c4cc(O)cc(O)c4-c4cc3ccc4O)[C@H](O)c3ccc(c(Cl)c3)Oc3cc2cc(c3O[C@@H]2O[C@H](CO)[C@@H](O)[C@H](O)[C@H]2O[C@H]2C[C@](C)(N)[C@H](O)[C@H](C)O2)Oc2ccc(cc2Cl)[C@H]1O	broth dilution	MRSA		0.67 µM
CCN1CCC(CCNCc2cc3cc(Br)ccc3nc2SCc2ccccc2)CC1	broth dilution			32 µg/mL
N#CC(C#N)=C1SC(C(=O)c2ccc(Nc3cnccn3)cc2)=NN1c1ccc([N+](=O)[O-])cc1	broth dilution	ATCC25923		3.12 µg/mL
CC1(C)S[C@@H]2[C@H](NC(=O)[C@H](N)c3ccccc3)C(=O)N2[C@H]1C(=O)O	agar dilution	ATCC43300		> 128 µg/mL
N=c1sc(C(=O)c2ccc(Nc3cnccn3)cc2)nn1-c1ccc([N+](=O)[O-])cc1	broth dilution	ATCC25923		3.12 µg/mL
Cc1ccc2[nH]nc(-c3nnc(Nc4ccc([N+](=O)[O-])cc4)s3)c2c1		ATCC29213		37.4 µg/mL
CC1(C)S[C@@H]2[C@H](NC(=O)[C@H](N)c3ccccc3)C(=O)N2[C@H]1C(=O)O	broth dilution	ATCC25923	12 h	0.13 µg/mL
CCCCCCC#Cc1cncc(-c2nnc(SCc3cc([N+](=O)[O-])cc([N+](=O)[O-])c3)n2CCOC2OC(CN)C(O)C2O)c1 (stereo not shown)	broth dilution	ATCC29213		> 64 µg/mL
O=C(O)c1cn(C2CC2)c2cc(N3CCNCC3)c(F)cc2c1=O	broth dilution	ATCC33591 MRSA		0.5 µg/mL
c1ccc(CSc2nc3ccc(-c4ccccc4)cc3cc2CNCc2ccc(CN3CCCC3)cc2)cc1	broth dilution			> 128 µg/mL
CN[C@H](CC(C)C)C(=O)N[C@H]1C(=O)N[C@@H](CC(N)=O)C(=O)N[C@H]2C(=O)N[C@H]3C(=O)N[C@H](C(=O)N[C@H](C(=O)O)c4cc(O)cc(O)c4-c4cc3ccc4O)[C@H](O[C@H]3C[C@](C)(N)[C@@H](O)[C@H](C)O3)c3ccc(c(Cl)c3)Oc3cc2cc(c3O[C@@H]2O[C@H](CO)[C@@H](O)[C@H](O)[C@H]2O[C@H]2C[C@](C)(NCc3ccc(-c4ccc(Cl)cc4)cc3)[C@@H](O)[C@H](C)O2)Oc2ccc(cc2Cl)[C@H]1O	broth dilution			2 µM
COc1c(N2C[C@@H]3CCCN[C@@H]3C2)c(F)cc2c(=O)c(C(=O)O)cn(C3CC3)c12	agar dilution	ATCC25923		0.0625 µg/mL
CCCCCCCCN=c1ccn(CCCCCCCCCCn2ccc(=NCCCCCCCC)cc2)cc1		MSSA		0.5 µM
CC[C@H]1OC(=O)[C@H](C)[C@@H](O[C@H]2C[C@@](C)(OC)[C@@H](O)[C@H](C)O2)[C@H](C)[C@@H](O[C@@H]2O[C@H](C)C[C@H](N(C)C)[C@H]2O)[C@](C)(O)C[C@@H](C)C(=O)[C@H](C)[C@@H](O)[C@]1(C)O	broth dilution	USA300		> 64 µg/mL
CCCCCCC#Cc1cncc(-c2nnc(SCc3ccc([N+](=O)[O-])cc3)n2CCCN)c1	broth dilution	ATCC29213		8 µg/mL
CC(=O)C1=NN(c2ccccc2)C(=C(C#N)C(=O)c2ccc(Nc3cnccn3)cc2)S1	broth dilution	ATCC25923		50 µg/mL
CN[C@H](CC(C)C)C(=O)N[C@H]1C(=O)N[C@@H](CC(N)=O)C(=O)N[C@H]2C(=O)N[C@H]3C(=O)N[C@H](C(=O)N[C@H](C(=O)O)c4cc(O)cc(O)c4-c4cc3ccc4O)[C@H](O)c3ccc(c(Cl)c3)Oc3cc2cc(c3O[C@@H]2O[C@H](CO)[C@@H](O)[C@H](O)[C@H]2O[C@H]2C[C@](C)(N)[C@H](O)[C@H](C)O2)Oc2ccc(cc2Cl)[C@H]1O	broth dilution	USA300		1 µg/mL
C=C[C@]1(C)C[C@@H](OC(=O)CS[C@@H]2C[C@H]3CC[C@@H](C2)N3C)[C@]2(C)[C@H](C)CC[C@]3(CCC(=O)[C@H]32)[C@@H](C)[C@@H]1O	agar dilution	ATCC25923		0.0312 µg/mL
